Compound activity deposited in PubChem by several laboratories.
MsrA inhibitor – inhibitors of bovine MsrA. inhibition, % at 15.5 µM. purified bovine MsrA, absorbance read-out. AID 651718. 360,000 compounds, 0.75% hits;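 also: 0% = vehicle wells with enzyme and 100% = reference inhibitor wells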
NadD block – blocks S. aureus nicotinate mononucleotide adenylyltransferase; 360,000 compounds, 0.78% hits; purified NadD enzyme, colorimetric absorbance read-out; AID 602399; inhibition, % at 20 µM; in the data active = inhibition above about 26%
bovine MsrA act – bovine methionine sulfoxide reductase A activation; 360,000 compounds, 0.3% hits; activation, % at 10.6 µM; purified bovine MsrA, absorbance read-out; in the data active = activation above about 7.5%;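 also: 0% = vehicle and 100% = reference activator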
NR2E3 ag-1 – human photoreceptor-specific nuclear receptor agonism; Q9Y5X4; CHO-S Gal4-NCOR/VP16-NR2E3 two-hybrid, luciferase; inhibition of corepressor binding, % at 3.98 µM; 360,000 compounds, 0.35% hits;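 active = inhibition above the mean of all tested compounds plus 3 SD, cut at about 70% in these data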;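 also: 0% = DMSO with NR2E3 transfected cells and 100% = cells lacking NR2E3 construct; higher means lower luciferase signal from less NR2E3 corepressor binding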
Target sequence (Q9Y5X4 whole entry, looked up, the tested form may be a part): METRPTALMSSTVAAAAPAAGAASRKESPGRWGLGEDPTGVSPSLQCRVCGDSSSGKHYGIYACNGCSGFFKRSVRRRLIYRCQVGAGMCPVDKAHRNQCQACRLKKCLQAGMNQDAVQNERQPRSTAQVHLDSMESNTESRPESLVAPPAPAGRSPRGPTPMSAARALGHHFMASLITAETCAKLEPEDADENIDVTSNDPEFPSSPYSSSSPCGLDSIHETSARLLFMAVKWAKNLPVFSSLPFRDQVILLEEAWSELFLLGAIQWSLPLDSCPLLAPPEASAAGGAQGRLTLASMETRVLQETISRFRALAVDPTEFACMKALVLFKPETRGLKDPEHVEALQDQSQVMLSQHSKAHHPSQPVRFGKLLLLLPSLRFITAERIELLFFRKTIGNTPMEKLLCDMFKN
NR2E3 ag-2 – NR2E3 (human) agonism; GST-NR2E3/biotin-RetCOR TR-FRET, 1536-well; inhibition of corepressor binding, % at 4.78 µM; 320,000 compounds, 0.12% hits;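 active = percent inhibition above the cutoff of mean plus 3 SD of all tested compounds, set per screening campaign, cut at about 20% in these data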;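 also: 0% = DMSO wells and 100% = biotin wells as full block of FRET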
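Material: NR2E3–RetCOR corepressor complex / Incubation: Compound–protein incubation for 5 h at 4 °C / Dosing: compound at 4.8 µM, single dose / Detection: time-resolved FRET / Benchmarks: high control biotin, low control 0.6% DMSO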
GalR3 antag – antagonists of human GalR3; O60755; HEK293 GalR3-CNG cAMP membrane potential fluorescence; galR3 body fused to GalR1 C-terminus; inhibition, % at 3 µM; 360,000 compounds, 0.44% hits; AID 651719;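 active = inhibition above the screen-wide average plus 3 SD, cut at about 13% in these data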;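 also: forskolin and galanin both at EC90 stimulate the cells; cAMP rise reported by CNG channel membrane potential dye signal; 0% = forskolin plus galanin with DMSO and 100% = forskolin alone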
Target sequence (O60755 1-299 limits assumed): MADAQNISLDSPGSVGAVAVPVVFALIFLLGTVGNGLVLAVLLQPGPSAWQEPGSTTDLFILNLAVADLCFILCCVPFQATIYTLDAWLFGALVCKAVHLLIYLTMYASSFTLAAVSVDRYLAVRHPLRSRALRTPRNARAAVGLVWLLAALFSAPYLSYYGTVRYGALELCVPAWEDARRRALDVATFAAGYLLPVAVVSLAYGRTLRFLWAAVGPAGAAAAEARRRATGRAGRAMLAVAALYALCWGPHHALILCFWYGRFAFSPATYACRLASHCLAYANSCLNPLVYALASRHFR
MsrA conf – confirmation of bovine MsrA inhibitors | shares compounds with MsrA inhibitor | purified bovine MsrA, absorbance read-out | inhibition, % at 15.5 µM | 2,300 compounds, 41% hits;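 also: coupled to thioredoxin reductase with NADPH and selenocystamine and DMSO as substrate; 0% = vehicle only and 100% = full effect of reference inhibitor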
Starred values were filed as active, the others as inactive; x = no result given. Hits are enriched below; roughly 2.5% of the tested compounds scored in any of these assays. Rule as the data show it, unless noted: active = inhibition above about 4.5%; inactive = the rest.

SMILES	MsrA inhibitor	NadD block	bovine MsrA act	NR2E3 ag-1	NR2E3 ag-2	GalR3 antag	MsrA conf
Cc1cc(N2CCCC2)c(C)cc1C=O	5.1*	3.7	-1.6	-6.2	-0.2	-3.6	2.0
O=[N+]([O-])c1ccc(Cl)c(S(=O)(=O)/N=C(/Nc2cccnc2)c2ccccc2)c1	0.1	2.3	-1.5	-20.4	x	-4.4	x
CCOc1ccc(S(=O)(=O)Nc2nc3ccccc3nc2Cl)cc1	0.0	-6.1	-4.8	4.7	3.4	-7.6	x
Cc1ccc(N=Nc2c(N)nn(-c3ccccc3)c2N)cc1	5.0*	1.1	-3.6	-166.0	-2.6	-11.8	2.3
O=C(O)c1cc(O)c2c(c1)C(=O)c1cccc(O)c1C2=O	4.7*	1.3	2.3	-28.5	-1.7	0.0	16.9*
COc1cc(/C=C/C(=O)NC(=O)c2ccccc2O)ccc1O	5.6*	-3.5	-4.5	-74.0	1.3	0.8	4.2
COc1ccc(/C=C/C(=O)O/N=C(\N)c2ccccn2)cc1OC	4.8*	-0.4	-1.9	-102.8	x	-0.2	3.5
Cn1c(SCC(=O)c2ccc(O)cc2O)nnc1-c1ccccc1	1.4	-3.7	-2.3	-38.7	2.7	-7.5	x
Cc1cc(C)n(-c2nc(Nc3ccccc3C(F)(F)F)nc(-n3nc(C)cc3C)n2)n1	-0.3	12.9	-1.3	38.9	-3.9	-13.6	x
N#C/C(=C/c1cccnc1)c1ccccc1	6.5*	-3.2	-2.8	19.9	3.8	-4.3	2.9
O=c1c2c([N+](=O)[O-])cc([N+](=O)[O-])cc2sn1Cc1ccccc1	0.5	16.3	2.8	-14.4	0.7	-7.0	x
CCOC(=O)c1sc(/N=C/c2ccc(O)cc2O)cc1C	5.3*	5.0	-10.9	0.8	-3.8	-2.2	2.1
CCCC1=C(C(=O)OCC)C(c2ccc(OC)c(C)c2OC)C(C#N)=C(N)O1 (stereo not given)	0.6	3.3	-4.9	-14.3	1.7	-4.1	x
CCOc1cc2c(cc1OC)C(NC(=O)C(F)(F)F)CC2=O (stereo not given)	1.4	-1.0	-2.1	-5.9	2.5	-4.8	x
COc1ccc(N(CC(=O)NCc2cccnc2)S(=O)(=O)c2ccc(C)c([N+](=O)[O-])c2)cc1	-1.2	-0.8	-4.8	-6.0	-0.3	-2.0	x
COc1ccccc1/C=C/C=N/NC(=O)Cc1cccn1C	5.8*	15.3	-2.4	3.8	-3.6	-0.5	4.9*
COc1ccc(-n2nnnc2CNC(=O)C(=O)c2c[nH]c3ccccc23)cc1	1.4	-2.0	-4.8	5.4	-0.3	-2.5	x
COc1ccc2[nH]c(C(=O)N/N=C/c3ccc(O)cc3O)cc2c1	6.3*	-0.3	-3.7	-40.0	x	-5.1	4.2
COc1ccc(/C=C/C(=O)Nc2ccc(C(N)=O)cc2)cc1OC	5.0*	-2.7	-4.7	-13.1	-0.1	-5.9	5.0*
COc1cc(OC)cc(-c2oc(=O)c3cc(OC)c(OC)cc3c2C#CCCO)c1	11.4*	-12.6	-4.7	-8.2	x	-4.1	7.8*
CC1(C)Cc2c(sc(/N=C/N3CCCC3)c2C#N)C(C)(C)N1	5.1*	-2.5	-0.3	-4.7	3.3	-0.1	3.1
Cc1cccc(S(=O)(=O)NCC2CCCO2)c1 (stereo not given)	0.6	-5.0	-2.4	-14.7	-2.5	-2.8	x
CC1(C(=O)Nc2ccc3c(c2)OCO3)Cc2c(-c3cccc(C(F)(F)F)c3)ccnc2O1 (stereo not given)	0.1	-2.4	-6.3	18.5	x	-6.0	x
COc1cc(/C=C2\SC(N)=NC2=O)ccc1OCC(=O)Nc1ccc(C)cc1	0.8	1.0	-4.4	20.9	0.2	3.5	x
CCOC(=O)N1CCN(C(=O)c2cccn3c(=O)c4sccc4nc23)CC1	5.7*	-7.2	-0.6	-45.3	2.5	-6.1	3.7
SMILES	MsrA inhibitor	NadD block	bovine MsrA act	NR2E3 ag-1	NR2E3 ag-2	GalR3 antag	MsrA conf
COc1ccc(/C=C(\C#N)c2n[nH]c(Cn3cncn3)n2)cc1	5.7*	-5.4	-5.9	-27.1	5.3	-5.5	5.2*
CN/C=C1\C(=O)C(C)(C)Oc2ccc3ccc(=O)oc3c21	5.4*	-4.1	-6.4	-12.2	0.6	-1.6	4.0
Cn1c(CO)c(-c2ccccc2)c2cc([N+](=O)[O-])ccc21	1.6	-11.3	-3.2	-19.6	1.0	-2.9	x
CC1C(=O)C(C)C(c2ccc([N+](=O)[O-])cc2)NC1c1ccc([N+](=O)[O-])cc1 (stereo not given)	-1.1	-7.0	-3.9	8.3	5.3	3.4	x
O=S1(=O)N=C(N/N=C/c2cccs2)c2ccccc21	5.8*	6.4	-2.3	-7.1	6.5	-10.3	4.8*
CCN1CCN(c2cc(SC(C)C)nc(-c3ccc(OC)cc3)n2)CC1	0.5	-11.5	6.2	0.0	x	1.0	x
CC(C)C[C@@H]1COc2cc(N3CC[C@H](O)C3)ccc2S(=O)(=O)N1	2.1	-6.4	-5.0	-4.7	x	-3.5	x
CCN(CC)S(=O)(=O)c1ccc(N/N=C/c2cc(OC)ccc2O)nc1	1.3	-1.2	-4.5	-0.3	0.9	-5.3	x
CC(C)=CCN1CCN(Cc2cnc(C)s2)CC1CCO (stereo not given)	-0.9	2.0	-8.1	-2.9	2.3	-7.0	x
N/C(=N\N=C\c1ccco1)SC1CC(=O)N(c2ccccc2)C1=O (stereo not given)	6.8*	-0.9	-4.5	-18.1	2.8	-6.6	4.2
c1ccc(-c2nc3nc4ccccc4nc3n2CC2CCCO2)cc1 (stereo not given)	5.2*	-6.1	-4.8	-8.6	2.5	-0.6	5.2*
O=[N+]([O-])c1ccc(O)c(P(=O)(c2ccccc2)c2ccccc2)c1	1.9	-3.8	-11.4	-16.0	2.1	-4.7	x
COc1ccc(/C=N/NC(=O)c2cc3cc(OC)c(OC)cc3[nH]2)cc1	5.3*	6.3	-1.3	-13.2	2.8	-10.0	7.8*
CCc1cccc(NC(=O)CN2C(=O)NC3(CCCCCCC3)C2=O)c1	-0.1	-4.8	-7.3	4.5	6.0	-2.8	x
COc1ccc(NCC(=O)N/N=C/C(C)c2ccccc2)cc1 (stereo not given)	-1.0	11.6	-3.3	-12.0	-0.3	-1.7	x
Fc1ccc(C2Nc3cccc4cccc(c34)N2)cc1	-0.2	22.3	-1.1	-13.1	-0.2	-6.9	x
Cc1ccc(CNS(=O)(=O)c2ccc3c(c2)n(C)c(=O)n3C)cc1	-0.5	-1.2	-0.3	13.6	1.7	-10.5	x
Cc1nc2scc(-c3ccccc3)c2c(=O)n1N	1.0	0.2	-2.5	0.8	2.0	-3.4	x
